ChEMBL document CHEMBL1138266, “Design, synthesis, and biological evaluation of a 1alpha,25-dihydroxy-19-norvitamin D3 analogue with a frozen A-ring conformation” (J Med Chem, 2007)
The source made the active and inactive calls. The calls are words filed in the database; no cut-off is given here.

Columns and labels:
[1] = target: T1, Vitamin D3 receptor (Rattus norvegicus, UniProt P13053); experiment: (§1) Activity at VDR in rat osteosarcoma cells assessed as 24-hydroxylase transcription by reporter gene assay; format: cell-based
T1 sequence (P13053 whole entry): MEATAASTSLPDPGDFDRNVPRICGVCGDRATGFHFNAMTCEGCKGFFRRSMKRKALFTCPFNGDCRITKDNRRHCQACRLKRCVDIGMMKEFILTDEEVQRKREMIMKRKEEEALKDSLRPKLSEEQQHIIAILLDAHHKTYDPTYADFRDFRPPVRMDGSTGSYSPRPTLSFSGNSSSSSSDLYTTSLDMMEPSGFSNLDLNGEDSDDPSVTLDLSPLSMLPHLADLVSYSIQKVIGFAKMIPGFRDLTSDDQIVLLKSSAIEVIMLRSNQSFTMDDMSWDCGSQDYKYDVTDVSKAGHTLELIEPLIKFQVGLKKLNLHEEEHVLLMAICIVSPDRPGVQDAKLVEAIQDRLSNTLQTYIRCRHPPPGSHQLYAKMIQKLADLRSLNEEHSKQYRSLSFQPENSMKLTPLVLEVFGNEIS
Procedure, shortened: (§2)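 Rat osteosarcoma cells stably carrying a 24-hydroxylase gene reporter plasmid, read as luciferase activity.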

[2] = tested on: HL-60; experiment: Ratio of ED50 for drug to 1-alpha,25-dihydroxyvitamin for HL60 cells differentiation by NBT reduction assay; format: functional, Homo sapiens
Procedure, shortened: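 Human HL-60 promyelocytes induced toward monocytic differentiation; maturation scored as percentage of cells reducing nitro blue tetrazolium. […] Experiment repeated in duplicate two times.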

[3] = tested on: HL-60; experiment: Induction of differention of human HL60 cells into monocytes by NBT reduction assay; format: functional, cell-based
[4] = target: T1, Vitamin D3 receptor; experiment: Displacement of 1-alpha,25-dihydroxyvitamin from rat recombinant VDR
Procedure, shortened: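 Competitive binding against radiolabeled 1α,25-(OH)2D3 at 1 nM. Run in duplicate on two separate occasions.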

[5] = tested on: Mus musculus; experiment: Increase in serum calcium in vitamin D sufficient CD1 mouse at 33.3 ug/kg, ip; format: functional, organism-based
Procedure, shortened: (§3)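 Female CD-1 mice, 6-7 weeks old, were group-housed on a purified diet with 0.47% calcium and acclimated 5-7 days. Each got a single dose (n=5-6/group). Serum calcium was measured by atomic absorption after 0.1% lanthanum chloride dilution. Analysis was one-way ANOVA with pairwise comparisons.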

[6] = target: T2, Vitamin D3 receptor (Rattus norvegicus) (UniProt P13053); experiment: as §1; format: cell-based; procedure, shortened: as §2
T2 sequence (whole entry): T1 sequence (P13053 whole entry)

[7] = tested on: Mus musculus; experiment: Increase in serum calcium in vitamin D sufficient CD1 mouse at 50 ug/kg, ip; format: functional, organism-based; procedure, shortened: as §3
[8] = tested on: Mus musculus; experiment: Increase in serum calcium in vitamin D sufficient CD1 mouse at 150 ug/kg, po; format: functional, organism-based; procedure, shortened: as §3
[9] = tested on: Mus musculus; experiment: Increase in serum calcium in vitamin D deficient CD1 mouse at 181.5 […], ip after 24 hrs; format: functional, organism-based
Procedure, shortened: (§4)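 Female CD-1 mice, 6 weeks old on arrival, were fed a purified vitamin D-deficient diet for 17 weeks (n=3/group). They got a single intraperitoneal injection in 95:5 propylene glycol/ethanol vehicle. Blood was drawn predose and at multiple later times. Serum was diluted in 0.1% lanthanum chloride and calcium read by atomic absorption, reported as change from baseline.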

[10] = tested on: Mus musculus; experiment: Increase in serum calcium in vitamin D sufficient CD1 mouse at 33.3 ug/kg, po; format: functional, organism-based; procedure, shortened: as §3
[11] = tested on: Mus musculus; experiment: Increase in serum calcium in vitamin D deficient CD1 mouse at 5.4 […], ip after 24 hrs; format: functional, organism-based; procedure, shortened: as §4
[12] = tested on: Mus musculus; experiment: Increase in serum calcium in vitamin D sufficient CD1 mouse at 150 ug/kg, ip; format: functional, organism-based; procedure, shortened: as §3

| EC50 [1] [nM] | EC50 [3] [nM] | Ki [4] [nM] | Activity [6] | Structure (SMILES) | Ratio ED50 [2] | Activity [5] | Activity [7] | Activity [8] | Activity [9] | Activity [10] | Activity [11] | Activity [12] |
| --- | --- | --- | --- | --- | --- | --- | --- | --- | --- | --- | --- | --- |
| 100 | 100 | 30 |  | C[C@H](CCCC(C)(C)O)C1CC[C@H]2/C(=C/C=C3/C[C@@H](O)C4=CCCO[C@@H]4C3)CCC[C@]12C (some centres not stated) | >100 |  |  |  |  |  |  |  |
|  | 1000 | 10000 | inactive | C[C@H](CCCC(C)(C)O)C1CC[C@H]2/C(=C/C=C3\C[C@@H](O)C4=CCCO[C@@H]4C3)CCC[C@]12C (some centres not stated) | >1000 | Active | Active | Active | Active | Active | Active | Active |
|  |  |  |  | C=C1/C(=C\C=C2/CCC[C@]3(C)[C@@H]([C@H](C)CCCC(C)(C)O)CC[C@@H]23)C[C@@H](O)C[C@@H]1O |  |  |  |  | Active |  | Active |  |
